According to ChEMBL document CHEMBL1157861, “Phosphaisocoumarins as a new class of potent inhibitors for pancreatic cholesterol esterase” (Eur J Med Chem, 2010):
pIC50, pKi: −log10 of the molar value. Calls of active or inactive are those of the source. The calls are words filed in the database; no cut-off is given here.

Assays:
[1] = Inhibition of pig pancreatic cholesterol esterase assessed as p-nitrophenylbutyrate hydrolysis after 1 min; set-up: species or system Sus scrofa
How it was run: (§1)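 Porcine pancreatic CEase (0.0125 mU) is pre-incubated for 1 min with varied inhibitor concentrations in 0.1 M sodium phosphate, pH 7.04, with 0.1 M NaCl. PNPB (0.1 mM) is then added and hydrolysis is followed by A405 for 1 min. Compounds are also checked at one fixed top concentration. Each concentration is run in triplicate and averaged.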

[2] = Inhibition of pig pancreatic cholesterol esterase assessed as p-nitrophenylbutyrate hydrolysis at 100 uM after 1 min; set-up: species or system Sus scrofa; how it was run: as §1
Sus scrofa [3] = species on record: Sus scrofa; assay: Reversible inhibition of pig pancreatic cholesterol esterase assessed as p-nitrophenylbutyrate hydrolysis after 1 min
[4] = Competitive inhibition of pig pancreatic cholesterol esterase assessed as p-nitrophenylbutyrate hydrolysis after 1 min by Lineweaver-Burke plot analysis; set-up: species or system Sus scrofa
How it was run: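 For kinetics, CEase (0.0125 mU) is pre-incubated 1 min with inhibitor in sodium phosphate buffer. PNPB is then added at 0.07–0.3 mM and the A405 change is followed for 1 min at each substrate level. Mechanism is assigned from the rate data across substrate and inhibitor concentrations.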

Sus scrofa [5] = species on record: Sus scrofa; assay: Reversible inhibition of pig pancreatic cholesterol after 6 hrs absence of p-nitrophenylbutyrate
How it was run: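 CEase and excess inhibitor are incubated without substrate in sodium phosphate buffer, pH 7.04, with 5% acetonitrile by volume, at 25 °C for up to 6 h. Samples are checked periodically by TLC.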

SMILES | pIC50 [1] | further results
O=P1(O)OC(c2ccccc2)=Cc2ccc(Cl)cc21 | 4.41 | –
COc1ccc2c(c1)P(=O)(O)OC(c1ccccc1)=C2Br | 4.24 | –
CCOP1(=O)OC(c2ccc([N+](=O)[O-])cc2)=Cc2ccc(Cl)cc21 (centres undefined) | < 4.00 | –
CCOP1(=O)OC(C2CC2)=C(Br)c2ccc(OC)cc21 (centres undefined) | – | IC50 [2]: Not Active
CCCCC1=C(Br)c2ccc(Cl)cc2P(=O)(OCC)O1 (centres undefined) | – | IC50 [2]: Not Active
CCOP1(=O)OC(C2CC2)=Cc2ccc(Cl)cc21 (centres undefined) | – | IC50 [2]: Not Active
CCCCC1=Cc2ccc(Cl)cc2P(=O)(OCC)O1 (centres undefined) | 4.37 | –
CCOP1(=O)OC(c2ccccc2)=C(C#Cc2ccccc2)c2ccccc21 (centres undefined) | 5.64 | Activity (Sus scrofa [3]): Active; pKi [4]: 5.72; Activity (Sus scrofa [5]): inactive
CCOP1(=O)OC(c2ccccc2)=C(Cl)c2ccc(Cl)cc21 (centres undefined) | 4.46 | –
CCOP1(=O)OC(c2ccccc2)=C(Br)c2ccccc21 (centres undefined) | 4.72 | –
CCc1ccc(C2=Cc3ccc(Cl)cc3P(=O)(O)O2)cc1 | 4.23 | –
CCOP1(=O)OC(c2ccccc2)=C(Br)c2ccc(Cl)cc21 (centres undefined) | 4.29 | –
CCOP1(=O)OC(c2ccccc2)=C(Cl)c2ccccc21 (centres undefined) | 4.90 | –
CCOP1(=O)OC(c2ccccc2)=Cc2ccc(OC)cc21 (centres undefined) | 4.11 | –
O=P1(O)OC(c2ccccc2)=C(Cl)c2ccccc21 | 5.72 | Activity (Sus scrofa [3]): Active; pKi [4]: 5.85; Activity (Sus scrofa [5]): inactive
CCOP1(=O)OC(c2ccc(CC)cc2)=C(CC(=O)c2ccccc2)c2ccc(Cl)cc21 (centres undefined) | 5.29 | –
CCOP1(=O)OC(c2ccc(OC)cc2)=C(I)c2ccc(Cl)cc21 (centres undefined) | 4.58 | –
CCCCC1=C(Cl)c2ccccc2P(=O)(OCC)O1 (centres undefined) | – | IC50 [2]: Not Active
CCOP1(=O)OC(c2ccc(OC)cc2)=C(Br)c2ccc(Cl)cc21 (centres undefined) | 4.32 | –
O=P1(O)OC(c2ccccc2)=C(Br)c2ccccc21 | 4.85 | –
CCOP1(=O)OC(c2ccc(CC)cc2)=Cc2ccc(Cl)cc21 (centres undefined) | 4.39 | –
CCCCC1=Cc2ccccc2P(=O)(OCC)O1 (centres undefined) | – | IC50 [2]: Not Active
CCOP1(=O)OC(c2ccc(CC)cc2)=C(Br)c2ccc(Cl)cc21 (centres undefined) | 5.19 | –

SMILES | pIC50 [1] | further results
O=P1(O)OC(c2ccccc2)=Cc2ccccc21 | 4.02 | –
CCOP1(=O)OC(c2ccc(CC)cc2)=C(Cl)c2ccc(Cl)cc21 (centres undefined) | 5.05 | –
CCOP1(=O)OC(c2ccc(CC)cc2)=C(C#Cc2ccccc2)c2ccc(Cl)cc21 (centres undefined) | 5.07 | –
CCOP1(=O)OC(C2CC2)=C(Cl)c2ccc(OC)cc21 (centres undefined) | < 3.82 | –
CCCCC1=Cc2ccccc2P(=O)(O)O1 | 4.20 | –
CCCCC1=C(Br)c2ccccc2P(=O)(OCC)O1 (centres undefined) | – | IC50 [2]: Not Active
COc1ccc2c(c1)P(=O)(O)OC(c1ccccc1)=C2 | 3.99 | –
CCOP1(=O)OC(c2ccccc2)=C(I)c2ccccc21 (centres undefined) | 4.52 | –
O=P1(O)OC(c2ccccc2)=C(Cl)c2ccc(Cl)cc21 | 4.84 | –
CCOP1(=O)OC(c2ccccc2)=C(I)c2ccc(Cl)cc21 (centres undefined) | 4.32 | –
CCOP1(=O)OC(CO)=Cc2ccc(OC)cc21 (centres undefined) | 4.10 | –
CCOP1(=O)OC(c2ccccc2)=C(Br)c2ccc(OC)cc21 (centres undefined) | 4.46 | –
CCCCC1=C(I)c2ccccc2P(=O)(OCC)O1 (centres undefined) | – | IC50 [2]: Not Active
CCOP1(=O)OC(C2CC2)=C(I)c2ccc(Cl)cc21 (centres undefined) | – | IC50 [2]: Not Active
CCOP1(=O)OC(c2ccccc2)=C(Cl)c2ccc(OC)cc21 (centres undefined) | 4.05 | –
CCOP1(=O)OC(C2CC2)=C(Cl)c2ccc(Cl)cc21 (centres undefined) | < 4.00 | –
CCCCC1=C(Cl)c2ccc(Cl)cc2P(=O)(OCC)O1 (centres undefined) | – | IC50 [2]: Not Active
CCOP1(=O)OC(c2ccccc2)=Cc2ccccc21 (centres undefined) | 4.20 | –
CCOP1(=O)OC(c2ccccc2)=Cc2ccc(Cl)cc21 (centres undefined) | 4.24 | –
CCOP1(=O)OC(c2ccc(CC)cc2)=C(I)c2ccc(Cl)cc21 (centres undefined) | 5.32 | Activity (Sus scrofa [3]): Active; pKi [4]: 5.38; Activity (Sus scrofa [5]): inactive
CCOP1(=O)OC(c2ccccc2)=C(I)c2ccc(OC)cc21 (centres undefined) | 4.26 | –
CCOP1(=O)OC(C2CC2)=C(Br)c2ccc(Cl)cc21 (centres undefined) | – | IC50 [2]: Not Active
